Screening data as filed in PubChem BioAssay.
The list is not random: actives were taken first. Their share in the collection is about 4.1%.
Cl transport mod – modulates chloride dependent transport by human KCC2; 190,000 compounds, 2.2% hits; B-score of Tl+ flux slope (higher = more flux/activation; lower = inhibition) at 10 µM; KCC2 cells, thallium flux FluoZin-2 fluorescence; Q9H2X9; AID 1456;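 active means thallium flux slope and its plate-corrected score both differing from the plate sample mean at a set confidence after two filtering rounds, in either direction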;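 further: slope of fluorescence scaled to starting intensity during 10 to 20 s after thallium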
KCNK3 inh – human KCNK3 channel inhibition, primary screen | O14649 | CHO-KCNK3 thallium flux, FluxOR fluorescence; active compounds read low | B-score at 10 µM | 340,000 compounds, 0.84% hits | AID 602410;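 active means B-score under library mean minus 4 SD, starting fluorescence ratio at most library mean plus 5 SD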;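 further: more negative B-score means stronger inhibition of thallium flux through KCNK3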
Target sequence (O14649 whole entry, looked up): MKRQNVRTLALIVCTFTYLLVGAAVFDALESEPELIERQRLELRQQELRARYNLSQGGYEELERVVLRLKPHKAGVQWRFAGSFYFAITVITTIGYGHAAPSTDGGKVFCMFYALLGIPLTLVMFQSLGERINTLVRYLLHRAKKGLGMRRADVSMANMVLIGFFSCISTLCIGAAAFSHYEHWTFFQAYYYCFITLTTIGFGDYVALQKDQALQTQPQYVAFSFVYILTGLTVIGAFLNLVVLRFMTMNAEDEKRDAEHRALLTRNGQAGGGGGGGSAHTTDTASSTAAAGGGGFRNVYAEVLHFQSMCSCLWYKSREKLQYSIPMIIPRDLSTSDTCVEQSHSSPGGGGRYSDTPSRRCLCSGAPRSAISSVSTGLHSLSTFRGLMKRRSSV
KCNQ1 inh – blocks the human KCNQ1 potassium channel. P51787. CHO-K1 KCNQ1, FluxOR thallium flux fluorescence; active compounds read high. B-score at 10 µM. 310,000 compounds, 1.3% hits. AID 2642;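 active means compounds whose thallium flux B-score, printed positive for inhibition, exceeds three library SD while starting fluorescence stays within three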;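 further: channel opened by potassium depolarization with thallium stimulus after 20 min compound exposure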
KCNK9 inh – blocks the human KCNK9 two-pore domain potassium channel. HEK293 KCNK9, FluxOR thallium flux fluorescence; active compounds read low. B-score at 10 µM. 310,000 compounds, 1.2% hits. AID 488922;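 active means ratio B-score over 3 SD below the library mean, with starting fluorescence within 5 SD of its mean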;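 further: negative B-score means less thallium flux so channel inhibition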
Target sequence (Q9NPC2 whole entry, looked up, the tested form may be a part): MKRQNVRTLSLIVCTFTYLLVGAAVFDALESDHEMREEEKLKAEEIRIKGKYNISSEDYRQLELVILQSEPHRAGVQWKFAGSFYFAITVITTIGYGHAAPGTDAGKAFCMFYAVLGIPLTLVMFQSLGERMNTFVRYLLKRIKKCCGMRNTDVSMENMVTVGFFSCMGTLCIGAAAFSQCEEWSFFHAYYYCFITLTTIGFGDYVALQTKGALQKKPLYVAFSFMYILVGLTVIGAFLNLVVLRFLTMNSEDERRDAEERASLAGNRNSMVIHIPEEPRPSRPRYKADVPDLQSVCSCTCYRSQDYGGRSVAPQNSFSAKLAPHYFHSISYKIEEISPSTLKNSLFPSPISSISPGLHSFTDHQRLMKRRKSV
KCNQ1 act – potentiates or activates the human KCNQ1 potassium channel | P51787 | CHO-K1 KCNQ1, thallium flux FluxOR fluorescence; active compounds read high | B-score at 10 µM | 310,000 compounds, 0.35% hits | AID 2648;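 active means fluorescence ratio B-score, a plate-corrected score, at least three library SD, with initial intensity B-score within 5 SD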
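assay system = CHO-K1 cells stably expressing KCNQ1 | medium = assay buffer, equal DMSO in all wells | timing = 37 °C overnight plating, 90-min dark dye load, 20-min compound pretreatment | measured by = kinetic FluxOR thallium fluorescence, 10-s 1-Hz baseline, 110-s post-stimulus read | measure = fluorescence change relative to baseline, converted to B score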
hERG rescue – compounds protecting human hERG from proarrhythmic drug block. CHO-hERG, FluxOR thallium flux, dofetilide IC70 present. activation (rescue from dofetilide block), less the hit threshold, % at 10 µM. 310,000 compounds, 0.51% hits;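 active means activation above the mean of controls blocked by dofetilide plus 5 SD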;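 further: thallium influx through hERG after potassium depolarization seen as dye fluorescence rise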
KCC2 sec1 – confirmation of human KCC2 transport modulators; shares compounds with Cl transport mod; HEK293-KCC2, thallium flux, FluoZin2 fluorescence; active compounds read high; normalised thallium flux (F/F0 slope) at 10 µM; 3,700 compounds, 15% hits; AID 1713;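 active means thallium flux slope above the same plate's solvent-only control mean plus 3 SD; inconclusive means the two replicate wells disagree; inactive means no significant difference from solvent-only control wells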
KCC2 bumet counter – thallium flux despite bumetanide block in KCC2 cells, secondary assay 3; HEK293-KCC2 + bumetanide/ouabain, thallium flux FluoZin2; active compounds read high; shares compounds with Cl transport mod; 3,700 compounds, 49% hits; normalized thallium flux at 10 µM;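 active means thallium entry rate above the same plate's blocked-transporter control wells by more than 3 SD; inconclusive means the two repeat wells disagree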;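 further: raw slope of fluorescence over initial fluorescence between 10 and 20 s after thallium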
KCC2 sec2 – confirmation of human KCC2 transport modulators; shares compounds with Cl transport mod; HEK293-KCC2, thallium flux FluoZin2 fluorescence; actives lie on both sides; F/F0 rise rate, 10–20 s post-thallium; normalized thallium flux at 10 µM; 3,700 compounds, 23% hits;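 active means thallium flux slope more than 3 SD above or below the plate's solvent-only control mean, mostly below; inconclusive means the two repeat wells disagreed; inactive means no significant shift from solvent-only controls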
HEK counter1 – counter-screen for KCC2 modulators: effect in parental HEK293 cells | shares compounds with Cl transport mod | thallium flux FluoZin2, ouabain; baseline-ratio fluorescence slope, 10–20 s after thallium | thallium flux rate (normalised fluorescence) at 10 µM | 3,700 compounds, 46% hits | AID 1716;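 active means thallium flux rate significantly above the same plate's solvent-only control wells, beyond their mean plus 3 SD; inconclusive means the two replicate wells gave conflicting results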
KCC2 ouabain – confirmation of human KCC2 modulators with ouabain | shares compounds with Cl transport mod | HEK293-KCC2, thallium flux FluoZin2 fluorescence; bidirectional: low = inhibitor, high = activator | raw Tl+ flux slope (below DMSO = inhibition, above = activation) at 10 µM | 3,700 compounds, 48% hits;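 active means thallium flux slope beyond 3 SD from same-plate DMSO control mean in most replicates, usually higher, sometimes lower; inconclusive means repeat tests gave conflicting results; inactive means no significant difference from controls in most replicates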;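 further: slope of initial-normalized fluorescence between seconds 10 and 20 after thallium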
HEK counter2 – counter-screen for KCC2 modulators: effect in parental HEK293 cells. shares compounds with Cl transport mod. thallium flux FluoZin-2 fluorescence slope. thallium flux slope at 10 µM. 3,700 compounds, 33% hits;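 active means thallium flux slope above the same plate's solvent-control mean plus 3 SD in both duplicate wells; inconclusive means duplicate wells that disagreed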;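 further: run without ouabain in cells lacking the KCC2 cotransporter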
Each line names hits and unclear results; the compound was inactive in the other large screens (follow-up assays come after a bar, where shown).

CC(=O)NS(=O)(=O)c1ccc(NC(=O)/C=C/c2cn(-c3ccccc3)nc2-c2ccccc2)cc1	none
COc1cccc(CNC(=O)c2cc3oc4ccccc4c3n2C)c1OC	Cl transport mod 7.51 | KCC2 sec1 inactive | KCC2 bumet counter inactive | KCC2 sec2 inactive | HEK counter1 inactive | KCC2 ouabain inactive | HEK counter2 inactive
O=C(OCn1ncc(Cl)c(Cl)c1=O)c1ccccc1Cl	Cl transport mod -4.25 | KCC2 sec1 inactive | KCC2 bumet counter inactive | KCC2 sec2 inactive | HEK counter1 inconclusive | KCC2 ouabain 0.0153 | HEK counter2 inactive
CC1CC(=O)c2cnc(Nc3cccc(C(F)(F)F)c3)nc2C1 (stereo not given)	Cl transport mod -2.98 | KCC2 sec1 0.0122 | KCC2 bumet counter inconclusive | KCC2 sec2 inactive | HEK counter1 inactive | KCC2 ouabain inactive | HEK counter2 inactive
Cn1nnnc1SCc1ccc(F)cc1	none
CN(C)c1ccc(/C=C(\C#N)C(=O)NCc2ccco2)cc1	none (no result: KCNK3 inh)
CCn1c(C)c(C)c2cc(C(=O)Nc3cccc(Cl)c3)ccc21	KCNQ1 inh 6
COc1ccccc1Nc1n[nH]c(=S)s1	none
NC(=O)COC(=O)[C@H](Cc1c[nH]c2ccccc12)NC(=O)c1ccc(F)cc1	none (no result: Cl transport mod)
Cc1cc(=O)n2nc(N3CCC(C(=O)NCc4cccc(Cl)c4)CC3)sc2n1	none (no result: Cl transport mod)
O=[N+]([O-])c1cccc(-c2cn(-c3ccccc3)c(=S)[nH]2)c1	Cl transport mod 16 | KCC2 sec1 0.014 | KCC2 bumet counter 0.037 | KCC2 sec2 inactive | HEK counter1 0.021 | KCC2 ouabain inconclusive | HEK counter2 0.014
S=c1[nH]nc(C2(c3ccccc3)CCCC2)o1	Cl transport mod -3.14 | KCC2 sec1 inactive | KCC2 bumet counter inactive | KCC2 sec2 0.0233 | HEK counter1 inactive | KCC2 ouabain 0.0184 | HEK counter2 inactive
CNC(=S)N/N=C/c1c(C(=O)OC)cnn1-c1ccc(F)cc1F	none
CC(C)c1cccc(O)c(=O)c1	Cl transport mod 9.1 | KCC2 sec1 inactive | KCC2 bumet counter 0.016 | KCC2 sec2 inactive | HEK counter1 0.013 | KCC2 ouabain 0.026 | HEK counter2 inconclusive
CCOc1cc2[nH]c(=S)n(CCOC)c(=O)c2cc1OCC	none
Cc1ccsc1/C=N/n1c(-c2cc(-c3ccccc3)n[nH]2)n[nH]c1=S	none
O=C(NNC(=S)Nc1ccc(Br)cc1)c1ccc(N2CCOCC2)c([N+](=O)[O-])c1	Cl transport mod -3.83, KCNQ1 inh 9 | KCC2 sec1 inactive | KCC2 bumet counter inactive | KCC2 sec2 inactive | HEK counter1 inconclusive | KCC2 ouabain 0.0158 | HEK counter2 inactive
O=C(Nc1cccnc1)c1ccc(COc2ccccc2Br)o1	Cl transport mod -5, hERG rescue 22 | KCC2 sec1 inactive | KCC2 bumet counter inactive | KCC2 sec2 0.022 | HEK counter1 inactive | KCC2 ouabain inconclusive | HEK counter2 inactive
CC(=O)C1CCC2C3CCC4CC(=O)CCC4(C)C3C=CC12C (stereo not given)	none (no result: Cl transport mod, KCNQ1 inh, KCNK9 inh, KCNQ1 act, hERG rescue)
C=CCNC(=S)Nc1sc2c(c1C(N)=O)CCCC2	Cl transport mod 8.27 | KCC2 sec1 inactive | KCC2 bumet counter 0.0143 | KCC2 sec2 inactive | HEK counter1 0.0117 | KCC2 ouabain 0.0282 | HEK counter2 0.0111
S=C(N/N=C/c1ccc(Br)cc1)N1CCCCC1	none (no result: Cl transport mod)
COCC(C)n1c(SCC(=O)Nc2ccc3c(c2)OCCO3)nc2ccccc2c1=O (stereo not given)	none (no result: Cl transport mod, KCNQ1 inh, KCNK9 inh, KCNQ1 act, hERG rescue)
O=C(NNC(=O)c1cccc2ccccc12)c1ccc(Br)cc1	none (no result: Cl transport mod, KCNQ1 inh, KCNK9 inh, KCNQ1 act, hERG rescue)
CCn1ncc(Br)c1C(=O)Nc1ccc(C(=O)OC(C)C)cc1	Cl transport mod 5.25 | KCC2 sec1 inactive | KCC2 bumet counter inactive | KCC2 sec2 inactive | HEK counter1 inactive | KCC2 ouabain inactive | HEK counter2 inactive
Cc1ccccc1CN1C(=O)c2ccccc2Sc2ccc(C(=O)NCCN3CCOCC3)cc21	none (no result: Cl transport mod)
Cc1ccc(S(=O)(=O)NCC(c2ccco2)N2CCc3ccccc3C2)cc1 (stereo not given)	none (no result: Cl transport mod)
CCC1CCCCN1C(=S)NC(=O)c1ccc(F)c(S(=O)(=O)N2CCOCC2)c1 (stereo not given)	Cl transport mod 3.2 | KCC2 sec1 inconclusive | KCC2 bumet counter 0.0188 | KCC2 sec2 inactive | HEK counter1 0.0105 | KCC2 ouabain 0.0288 | HEK counter2 inconclusive
COc1ccccc1N1C(=O)CC(N2CCN(c3ccc(Cl)cc3)CC2)C1=O (stereo not given)	none (no result: Cl transport mod)
CN(Cc1nc(-c2cccs2)no1)CC1COCCO1 (stereo not given)	none
COC(=O)c1ccc(NN=Nc2ccc(C)cc2)cc1	hERG rescue 5.1
CC1CCC(NC(=O)c2cccc(S(=O)(=O)N3CCN(c4ccc(F)cc4)CC3)c2)CC1 (stereo not given)	none (no result: Cl transport mod)
COc1ccc(NC(=S)NCCCc2ccccc2)cc1	Cl transport mod -4.79 | KCC2 sec1 inactive | KCC2 bumet counter inconclusive | KCC2 sec2 0.0229 | HEK counter1 inactive | KCC2 ouabain inactive | HEK counter2 inactive
CC1(C)CCC(=O)N2CC[C@H]3C[C@H](OC(=O)Nc4ccccc4)C[C@@H]1[C@H]32	none (no result: Cl transport mod)
CC(=O)Nc1ccc(NC(=O)c2ccc(COc3ccccc3Br)o2)cc1	none (no result: Cl transport mod)
